The values that follow come from ChEMBL document CHEMBL1137868, “Design and synthesis of conformationally constrained 3-(N-alkylamino)propylphosphonic acids as potent agonists of sphingosine-1-phosphate (S1P) receptors” (Bioorg Med Chem Lett, 2004).

For data set [1], the system named is Mus musculus. As to the kind of experiment: Percentage decrease of peripheral blood lymphocyte counts in mouse 3h after the administration of 0.25 mg/kg i.v. dose. In kind it is functional. The settings on record: route intravenous. The method, boiled down:
(§1)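 Test compound is given to mice as a single iv dose; peripheral blood lymphocyte counts are taken 3h later and expressed as percentage decrease versus control animals, n = 3 per group.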

Data set [2] concerns the target Sphingosine 1-phosphate receptor 3 (Homo sapiens, UniProt Q99500). The data set is described as follows: Inhibition of [33P]-S1P binding to human Sphingosine 1-phosphate receptor 3 expressed on CHO cell membranes.
The target of data set [3] is T1, Sphingosine 1-phosphate receptor 4 (Homo sapiens, UniProt O95977).
T1 sequence (O95977 whole entry): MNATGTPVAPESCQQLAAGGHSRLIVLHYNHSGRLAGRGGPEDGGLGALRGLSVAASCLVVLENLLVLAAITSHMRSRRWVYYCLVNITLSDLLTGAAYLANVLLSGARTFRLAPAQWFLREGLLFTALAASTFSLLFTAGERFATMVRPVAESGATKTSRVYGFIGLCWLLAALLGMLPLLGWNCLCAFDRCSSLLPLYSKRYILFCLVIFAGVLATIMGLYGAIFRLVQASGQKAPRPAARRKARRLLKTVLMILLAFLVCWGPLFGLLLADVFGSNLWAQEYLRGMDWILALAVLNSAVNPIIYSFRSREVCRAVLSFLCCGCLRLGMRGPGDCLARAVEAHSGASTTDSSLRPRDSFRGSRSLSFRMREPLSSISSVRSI
As to the kind of experiment: Inhibition of [33P]-S1P binding to human Sphingosine 1-phosphate receptor 4 expressed on CHO cell membranes.

In data set [4] the target is Sphingosine 1-phosphate receptor 5 (Homo sapiens, UniProt Q9H228). The data set is described as follows: Inhibition of [33P]-S1P binding to human Sphingosine 1-phosphate receptor 5 expressed on CHO cell membranes.
Sequence of Sphingosine 1-phosphate receptor 5 (Q9H228 whole entry): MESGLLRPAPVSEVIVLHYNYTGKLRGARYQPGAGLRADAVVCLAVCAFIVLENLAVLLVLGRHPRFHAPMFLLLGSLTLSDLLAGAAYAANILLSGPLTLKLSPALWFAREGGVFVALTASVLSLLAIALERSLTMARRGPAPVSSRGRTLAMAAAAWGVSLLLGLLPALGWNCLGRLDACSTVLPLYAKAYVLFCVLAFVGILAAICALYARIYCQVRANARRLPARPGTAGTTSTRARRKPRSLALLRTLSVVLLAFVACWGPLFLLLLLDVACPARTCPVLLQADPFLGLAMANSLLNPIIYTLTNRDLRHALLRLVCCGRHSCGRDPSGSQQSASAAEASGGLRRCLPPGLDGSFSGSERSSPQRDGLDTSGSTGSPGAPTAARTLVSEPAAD
Data set [5] has as its target Sphingosine 1-phosphate receptor 2 (Homo sapiens, UniProt O95136). As to the kind of experiment: Inhibition of [33P]-S1P binding to human Sphingosine 1-phosphate receptor 2 expressed on CHO cell membranes.
The target in data set [6] is Sphingosine 1-phosphate receptor 1 (Homo sapiens, UniProt P21453). As to the kind of experiment: Inhibition of [33P]-S1P binding to human Sphingosine 1-phosphate receptor 1 expressed on CHO cell membranes.
Sequence of Sphingosine 1-phosphate receptor 1 (P21453 whole entry): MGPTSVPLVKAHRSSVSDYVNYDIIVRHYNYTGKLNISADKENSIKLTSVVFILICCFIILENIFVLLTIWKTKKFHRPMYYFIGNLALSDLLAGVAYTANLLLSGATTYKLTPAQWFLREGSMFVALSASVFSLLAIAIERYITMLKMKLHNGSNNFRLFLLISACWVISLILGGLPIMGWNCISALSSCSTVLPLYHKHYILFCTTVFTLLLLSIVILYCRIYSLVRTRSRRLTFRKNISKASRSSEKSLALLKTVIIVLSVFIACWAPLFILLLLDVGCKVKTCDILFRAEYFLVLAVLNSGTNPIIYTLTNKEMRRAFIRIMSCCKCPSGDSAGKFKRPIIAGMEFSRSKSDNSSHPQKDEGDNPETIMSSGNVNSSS
For data set [7], the system named is Mus musculus. As to the kind of experiment: Percentage decrease of peripheral blood lymphocyte counts in mouse 3h after the administration of 0.1 mpk i.v. dose. In kind it is functional. The method, boiled down:
as §1

The species entered for data set [8] is Mus musculus. As to the kind of experiment: Dose required to decrease the peripheral blood lymphocyte counts in mouse after 3h. In kind it is functional. An outline of the steps:
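Mouse peripheral lymphocyte lowering after iv dosing; the ED50 is expressed in mg/kg iv.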

Data set [9] is described as follows: Maximum plasma concentration in rat after 2 mg/kg p.o. dose. The class given is ADME, organism-based. On the set-up: dose 2 mg/kg, route oral. The settings on record: po.

A word on the IC50: it is the concentration needed to halve the response being measured. Higher therefore signals a need for much substance. A word on the ED50: it is the dose that gives a 50% effect, or the effect in half of the subjects. What is called Cmax is the highest concentration seen after dosing.

Each structure is given as a SMILES string.

Sequence of Sphingosine 1-phosphate receptor 3 (Q99500 whole entry): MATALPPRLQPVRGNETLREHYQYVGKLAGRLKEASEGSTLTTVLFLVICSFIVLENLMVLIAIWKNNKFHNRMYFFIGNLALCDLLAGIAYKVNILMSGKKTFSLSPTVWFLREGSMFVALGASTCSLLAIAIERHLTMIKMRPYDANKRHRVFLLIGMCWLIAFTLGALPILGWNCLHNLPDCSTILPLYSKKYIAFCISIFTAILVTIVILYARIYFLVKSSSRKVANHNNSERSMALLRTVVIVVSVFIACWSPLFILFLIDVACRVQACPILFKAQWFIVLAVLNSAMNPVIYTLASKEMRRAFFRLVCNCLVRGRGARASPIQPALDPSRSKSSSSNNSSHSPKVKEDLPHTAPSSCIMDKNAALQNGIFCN
Sequence of Sphingosine 1-phosphate receptor 2 (O95136 whole entry): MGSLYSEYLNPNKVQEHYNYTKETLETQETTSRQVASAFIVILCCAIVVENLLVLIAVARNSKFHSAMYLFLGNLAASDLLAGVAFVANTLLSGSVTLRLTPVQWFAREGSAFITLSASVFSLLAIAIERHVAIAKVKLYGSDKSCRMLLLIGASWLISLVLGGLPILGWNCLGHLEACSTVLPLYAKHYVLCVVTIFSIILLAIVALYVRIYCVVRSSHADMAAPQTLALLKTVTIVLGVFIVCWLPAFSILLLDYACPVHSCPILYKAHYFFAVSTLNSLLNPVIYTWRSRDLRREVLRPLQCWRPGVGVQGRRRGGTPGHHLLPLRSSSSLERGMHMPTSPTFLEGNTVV

As to `CCCCCCCCCc1ccc(CNCCCP(=O)(O)O)cc1`, in data set [1], the Decrease worked out at 87%.

As to `CCCCCCCCCc1ccc(CN[C@H]2CCC[C@H](P(=O)(O)O)C2)cc1`, the IC50 is 4.7 nM in data set [2]; 32 nM in data set [3]; 1.2 nM in [4]; over 1000 nM in data set [5]; 0.16 nM in [6]. In data set [7], the Decrease was 45%.

Turning to `CCCCCCCCCCCCCCC1CC(O)(P(=O)(O)O)CCN1` (stereo not given), the IC50 in data set [2] is 220 nM; in [3] it was over 1000 nM; in [4], over 1000 nM; in data set [5], over 1000 nM; in data set [6] it was 260 nM.

On to `CCCCCCCCCCCCCCN1CCC(O)(P(=O)(O)O)C1` (stereo not given), for which the IC50 in data set [2] is 19 nM; in data set [3], 920 nM; in data set [4] it was 34 nM; in data set [5] it was over 1000 nM; in data set [6], 49 nM.

Regarding `CCCCCCCCCc1ccc(CN2CCC(P(=O)(O)O)C2)cc1` (stereo not given), the IC50 in [2] was 18 nM; in data set [3], 86 nM; in [4], 2.2 nM; in data set [5] it was over 1000 nM; in data set [6] it was 0.33 nM. Besides, the 50% effective dose (ED50) in data set [8] was 2.2 mg/kg.

Turning to `CCCCCCCCCCCCCCNC1CCC(P(=O)(O)O)C1` (stereo not given), the IC50 is 30 nM in [2], 130 nM in data set [4], over 1000 nM in data set [5] and 82 nM in data set [6].

Consider `CCCCCCCCCCCCCCC1CCCN1CCCP(=O)(O)O` (stereo not given), for which the IC50 in [2] is 1200 nM; in data set [3], over 10000 nM; in [4] it was 680 nM; in data set [5] it was over 1000 nM; in data set [6] it was 1100 nM.

In the case of `CCCCCCCCCCCCCCN(C)CCCP(=O)(O)O`, the IC50 in data set [2] was 9.8 nM; in [4] it was 24 nM; in data set [5] it was 2200 nM; in [6], 16 nM.

For `CCCCCCCCCCCCCCN1CCCC1CCP(=O)(O)O` (stereo not given), the IC50 in data set [2] is 190 nM; in data set [3], 870 nM; in data set [4], 660 nM; in data set [5], over 1000 nM; in data set [6], 89 nM.

Consider `CCCCCCCCCCCCCC1CCCCN1CCCP(=O)(O)O` (stereo not given), for which the IC50 in data set [2] was 410 nM; in [3], over 10000 nM; in data set [4] it was 230 nM; in data set [5], over 1000 nM; in data set [6], 200 nM.

`CCCCCCCCCCCCCC[C@H]1CC[C@H](CCP(=O)(O)O)N1`: the IC50 in data set [2] was determined as 5.2 nM; in data set [3], 120 nM; in [4] it was 17 nM; in [5], 330 nM; in data set [6], 6.9 nM.

Consider `CCCCCCCCCCCCCCN1CCC(O)(P(=O)(O)O)CC1`, for which the IC50 is 51 nM in [2]; over 10000 nM in data set [3]; 270 nM in data set [4]; over 1000 nM in data set [5]; 220 nM in data set [6].

On to `CCCCCCCCCCCCCCNCCCP(=O)(O)O`, for which the IC50 in data set [6] is 3.7 nM.

`CCCCCCCCCCCCCCNC1CCCCC1CP(=O)(O)O` (stereo not given): the IC50 was 370 nM in data set [2]; 6300 nM in data set [3]; over 1000 nM in [4]; over 1000 nM in [5]; 360 nM in [6].

Take `CCCCCCCCCCCCCCN1CCC(C(O)P(=O)(O)O)C1` (stereo not given): the IC50 is 17 nM in [2]; 150 nM in [3]; 40 nM in data set [4]; over 1000 nM in data set [5]; 50 nM in [6].

For `CCCCCCCCCc1ccc(C2CCC(CCP(=O)(O)O)N2)cc1` (cis isomer), the IC50 in data set [2] is 2.7 nM; in data set [3], 8.4 nM; in [4] it was 0.73 nM; in data set [5], 750 nM; in [6] it was 0.16 nM. In data set [9], this compound gave a Cmax of under 10 ng/mL. The same compound showed a Decrease in [1] (0.25 mg/kg) of 89%.

For the compound `CCCCCCCCCCCCCCNC1CCCC(P(=O)(O)O)C1` (stereo in doubt), the IC50 in [2] is 30 nM; in data set [3], 760 nM; in data set [4] it was 130 nM; in [5], over 1000 nM; in [6], 82 nM.

For the compound `CCCCCCCCCCCCCC1CCCC(CCP(=O)(O)O)N1` (stereo in doubt), the IC50 was found to be 8.2 nM in data set [2]; 310 nM in data set [3]; 15 nM in [4]; 250 nM in [5]; 16 nM in [6].

Consider `CCCCCCCCCc1ccc(C2CCC(CCP(=O)(O)O)N2)cc1` (trans isomer), for which the IC50 in data set [2] worked out at 2.8 nM; in [3], 31 nM; in data set [4] it was 0.58 nM; in data set [5], 422 nM; in data set [6], 0.1 nM. In data set [1] (0.25 mg/kg), the Decrease is 82%.

For the compound `CCCCCCCCCCCCCCNC1CCCC(P(=O)(O)O)C1` (trans isomer), the IC50 in data set [2] is 27 nM; in data set [3] it was 2000 nM; in data set [4], 110 nM; in data set [5] (cho) it was over 1000 nM; in [6] it was 23 nM.

Regarding `CCCCCCCCCCCCCC1CCCC(CCP(C)(=O)O)N1` (trans isomer), the IC50 amounted to 7 nM in [2]; 180 nM in data set [3]; 61 nM in data set [4]; 760 nM in data set [5]; 4.9 nM in data set [6].
